According to ChEMBL document CHEMBL1153988 (J Med Chem, 2009):
The source made the active and inactive calls. The rule behind the calls is not given here.

What was measured:
Rattus norvegicus [1] = test: Anticonvulsant activity in albino Sprague-Dawley rat assessed as protection against scMet-induced seizures at 50 mg/kg, po after 15 mins; assay type: functional
Procedure, shortened: (§1)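 Male Sprague-Dawley albino rats (100-150 g) were given the compound orally as a suspension in 0.5% methylcellulose. Seizures were induced by subcutaneous pentylenetetrazol, dissolved in 0.9% saline as a 2.82% solution. The read-out was animals protected over animals tested.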

Mus musculus [2] = test: Anticonvulsant activity in CF1 albino mouse assessed as protection against maximal electroshock-induced seizures at 30 mg/kg, ip after 4 hrs; assay type: functional, organism-based; set-up: dose 30 mg/kg
Procedure, shortened: (§2)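 Adult male CF no. 1 albino mice (18-25 g). Test compound suspended in 0.5% methylcellulose and given intraperitoneally at 0.01 mL/g body weight. Maximal electroshock challenge at the stated time. Read-out is the number of animals protected over the number tested; neurotoxicity is scored in parallel.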

Rattus norvegicus [3] = test: Anticonvulsant activity in albino Sprague-Dawley rat assessed as protection against maximal electroshock-induced seizures at 50 mg/kg, po after 1 hr; assay type: functional
Procedure, shortened: (§3)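 Adult male Sprague-Dawley albino rats (100-150 g) dosed orally with compound suspended in 0.5% methylcellulose (0.04 mL per 10 g). Maximal electroshock challenge at the stated time. Protection is scored in 25% steps as the fraction of animals protected, with neurotoxicity recorded in parallel.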

Rattus norvegicus [4] = test: Anticonvulsant activity in albino Sprague-Dawley rat assessed as protection against scMet-induced seizures at 50 mg/kg, po after 1 hr; assay type: functional; procedure, shortened: as §1
Rattus norvegicus [5] = test: Anticonvulsant activity in albino Sprague-Dawley rat assessed as protection against scMet-induced seizures at 50 mg/kg, po after 2 hrs; assay type: functional; procedure, shortened: as §1
Mus musculus [6] = test: Anticonvulsant activity in CF1 albino mouse assessed as protection against maximal electroshock-induced seizures at 300 mg/kg, ip after 4 hrs; assay type: functional, organism-based; set-up: dose 300 mg/kg; procedure, shortened: as §2
Rattus norvegicus [7] = test: Anticonvulsant activity in albino Sprague-Dawley rat assessed as protection against maximal electroshock-induced seizures at 50 mg/kg, po after 30 mins; assay type: functional; procedure, shortened: as §3
Mus musculus [8] = test: Neurotoxicity in CF1 albino mouse at 300 mg/kg, ip after 0.5 hrs; assay type: toxicity, organism-based; set-up: dose 300 mg/kg, route intraperitoneal; settings: in vivo
Procedure, shortened: (§4)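 Male CF no. 1 albino mice (18-25 g) received a single ip dose as a suspension in 0.5% methylcellulose. The read-out was the number of animals showing neurotoxicity (minimal motor impairment) over the number tested.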

Mus musculus [9] = test: Anticonvulsant activity in CF1 albino mouse assessed as protection against scMet-induced seizures at 300 mg/kg, ip after 0.5 hrs; assay type: functional, organism-based; set-up: dose 300 mg/kg
Procedure, shortened: (§5)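 Adult male CF no. 1 albino mice (18-25 g) dosed intraperitoneally with compound suspended in 0.5% methylcellulose (0.01 mL/g). Convulsant challenge given subcutaneously as a 0.85% pentylenetetrazol solution in 0.9% saline. Read-out is animals protected over animals tested, with neurotoxicity scored in parallel.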

Rattus norvegicus [10] = species: Rattus norvegicus; test: Protective index, ratio of TD50 for albino Sprague-Dawley rat to ED50 for scMet-induced albino Sprague-Dawley rat seizure model; assay type: functional
Procedure, shortened: (§6)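 Protective index is the rat TD50 (minimal motor impairment) divided by the ED50 in the MES or sc pentylenetetrazol test. Male Sprague-Dawley rats were dosed orally in 0.5% methylcellulose, and both values came from probit analysis.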

Mus musculus [11] = test: Anticonvulsant activity in CF1 albino mouse assessed as protection against scMet-induced seizures at 100 mg/kg, ip after 4 hrs; assay type: functional, organism-based; set-up: dose 100 mg/kg; procedure, shortened: as §5
Mus musculus [12] = test: Anticonvulsant activity in CF1 albino mouse assessed as protection against scMet-induced seizures at 30 mg/kg, ip after 4 hrs; assay type: functional, organism-based; set-up: dose 30 mg/kg; procedure, shortened: as §5
Mus musculus [13] = test: Anticonvulsant activity in CF1 albino mouse assessed as protection against scMet-induced seizures at 30 mg/kg, ip after 0.5 hrs; assay type: functional, organism-based; set-up: dose 30 mg/kg; procedure, shortened: as §5
Rattus norvegicus [14] = species: Rattus norvegicus; test: Protective index, ratio of TD50 for albino Sprague-Dawley rat to ED50 for maximal electroshock-induced albino Sprague-Dawley rat seizure model; assay type: functional; procedure, shortened: as §6
Mus musculus [15] = test: Neurotoxicity in CF1 albino mouse at 300 mg/kg, ip after 4 hrs; assay type: toxicity, organism-based; set-up: dose 300 mg/kg, route intraperitoneal; settings: in vivo; procedure, shortened: as §4
Mus musculus [16] = test: Anticonvulsant activity in CF1 albino mouse assessed as protection against scMet-induced seizures at 100 mg/kg, ip after 0.5 hrs; assay type: functional, organism-based; set-up: dose 100 mg/kg; procedure, shortened: as §5
Rattus norvegicus [17] = test: Anticonvulsant activity in albino Sprague-Dawley rat assessed as protection against maximal electroshock-induced seizures at 50 mg/kg, po after 2 hrs; assay type: functional; procedure, shortened: as §3
Mus musculus [18] = test: Anticonvulsant activity in CF1 albino mouse assessed as protection against scMet-induced seizures at 300 mg/kg, ip after 4 hrs; assay type: functional, organism-based; set-up: dose 300 mg/kg; procedure, shortened: as §5
Rattus norvegicus [19] = test: Anticonvulsant activity in albino Sprague-Dawley rat assessed as protection against scMet-induced seizures at 50 mg/kg, po; assay type: functional, organism-based; set-up: dose 50 mg/kg; procedure, shortened: as §1
Rattus norvegicus [20] = test: Neurotoxicity in albino Sprague-Dawley rat at 50 mg/kg, po; assay type: toxicity, organism-based; set-up: dose 50 mg/kg, route oral; settings: in vivo
Procedure, shortened: (§7)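 Neurotoxicity was scored in male Sprague-Dawley albino rats (100-150 g) dosed orally with a suspension in 0.5% methylcellulose. The read-out was the fraction of animals showing neurotoxicity (minimal motor impairment).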

Mus musculus [21] = test: Anticonvulsant activity in CF1 albino mouse assessed as protection against maximal electroshock-induced seizures at 300 mg/kg, ip after 0.5 hrs; assay type: functional, organism-based; set-up: dose 300 mg/kg; procedure, shortened: as §2
[22] = Neurotoxicity in po dosed albino Sprague-Dawley rat assessed as minimal motor impairment; assay type: toxicity, organism-based; settings: in vivo
Procedure, shortened: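 Rats: male Sprague-Dawley (100-150 g), oral dosing in 0.5% methylcellulose. Doses were varied to give four points between no minimal motor impairment and all animals impaired. TD50 and 95% confidence intervals came from probit analysis.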

Mus musculus [23] = test: Neurotoxicity in CF1 albino mouse at 30 mg/kg, ip after 4 hrs; assay type: toxicity, organism-based; set-up: dose 30 mg/kg, route intraperitoneal; settings: in vivo; procedure, shortened: as §4
Rattus norvegicus [24] = test: Anticonvulsant activity in po dosed albino Sprague-Dawley rat assessed as protection against maximal electroshock-induced seizures; assay type: functional
Rattus norvegicus [25] = test: Neurotoxicity in albino Sprague-Dawley rat assessed as minimal motor impairment at 200 mg/kg, po; assay type: toxicity, organism-based; set-up: dose 200 mg/kg, route oral; settings: in vivo; procedure, shortened: as §7
Mus musculus [26] = test: Anticonvulsant activity in CF1 albino mouse assessed as protection against maximal electroshock-induced seizures at 30 mg/kg, ip after 0.5 hrs; assay type: functional, organism-based; set-up: dose 30 mg/kg; procedure, shortened: as §2
Rattus norvegicus [27] = test: Anticonvulsant activity in albino Sprague-Dawley rat assessed as protection against maximal electroshock-induced seizures at 50 mg/kg, po after 15 mins; assay type: functional; procedure, shortened: as §3
Mus musculus [28] = test: Anticonvulsant activity in CF1 albino mouse assessed as protection against maximal electroshock-induced seizures at 100 mg/kg, ip after 0.5 hrs; assay type: functional, organism-based; set-up: dose 100 mg/kg; procedure, shortened: as §2
Mus musculus [29] = test: Anticonvulsant activity in CF1 albino mouse assessed as protection against maximal electroshock-induced seizures at 100 mg/kg, ip after 4 hrs; assay type: functional, organism-based; set-up: dose 100 mg/kg; procedure, shortened: as §2
Mus musculus [30] = test: Neurotoxicity in CF1 albino mouse at 30 mg/kg, ip after 0.5 hrs; assay type: toxicity, organism-based; set-up: dose 30 mg/kg, route intraperitoneal; settings: in vivo; procedure, shortened: as §4
Rattus norvegicus [31] = test: Anticonvulsant activity in albino Sprague-Dawley rat assessed as protection against scMet-induced seizures at 50 mg/kg, po after 30 mins; assay type: functional; procedure, shortened: as §1
Rattus norvegicus [32] = test: Anticonvulsant activity in albino Sprague-Dawley rat assessed as protection against scMet-induced seizures at 50 mg/kg, po after 4 hrs; assay type: functional; procedure, shortened: as §1
Rattus norvegicus [33] = test: Anticonvulsant activity in albino Sprague-Dawley rat assessed as protection against maximal electroshock-induced seizures at 50 mg/kg, po after 4 hrs; assay type: functional, organism-based; set-up: dose 50 mg/kg; procedure, shortened: as §3
Rattus norvegicus [34] = test: Anticonvulsant activity in po dosed albino Sprague-Dawley rat assessed as protection against scMet-induced seizures; assay type: functional
Procedure, shortened: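 Male Sprague-Dawley albino rats (100-150 g) were dosed orally in 0.5% methylcellulose and tested by MES or by sc pentylenetetrazol (2.82% in 0.9% saline). Doses were varied to give 3-4 points between 0% and 100% protection. ED50 and 95% confidence intervals came from probit analysis.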

Mus musculus [35] = test: Neurotoxicity in CF1 albino mouse at 100 mg/kg, ip after 4 hrs; assay type: toxicity, organism-based; set-up: dose 100 mg/kg, route intraperitoneal; settings: in vivo; procedure, shortened: as §4

In the case of `CC1(C)C(C)(C)C1(Cl)C(N)=O`, the Activity (Rattus norvegicus [1]) is reported as “inactive”, the Activity (Mus musculus [2]) is reported as “Non-toxic” and the Activity (Rattus norvegicus [3]) is reported as 75%. For the same molecule, the Activity (Rattus norvegicus [4]) was 50%, the Activity (Rattus norvegicus [5]) was 25% and the Activity (Mus musculus [6]) was “Non-toxic”. The Activity (Rattus norvegicus [7]) was 25%, the Activity (Mus musculus [8]) was “Toxic” and the Activity (Mus musculus [9]) was “Toxic”. The PI (Rattus norvegicus [10]) was >7.8, the Activity (Mus musculus [11]) was “Non-toxic” and the Activity (Mus musculus [12]) was “Non-toxic”. For the same molecule, the Activity (Mus musculus [13]) was “Non-toxic”, the PI (Rattus norvegicus [14]) was >2.1 and the Activity (Mus musculus [15]) was “Non-toxic”. The Activity (Mus musculus [16]) was “Non-toxic”, the Activity (Rattus norvegicus [17]) was 75% and the Activity (Mus musculus [18]) was “Non-toxic”. For the same molecule, the Activity (Rattus norvegicus [19]) was “Active”, the Activity (Rattus norvegicus [20]) was “Not Active” and the Activity (Mus musculus [21]) was “Toxic”. For the same molecule, the TD50 [22] was > 200 mg/kg, the Activity (Mus musculus [23]) was “Non-toxic” and the ED50 (Rattus norvegicus [24]) was 97 mg/kg. The Activity (Rattus norvegicus [25]) was “Non-toxic”, the Activity (Mus musculus [26]) was “Non-toxic” and the Activity (Rattus norvegicus [27]) was 25%. For the same molecule, the Activity (Mus musculus [28]) was “Non-toxic”, the Activity (Mus musculus [29]) was “Non-toxic” and the Activity (Mus musculus [30]) was “Non-toxic”. For the same molecule, the Activity (Rattus norvegicus [31]) was 50%, the Activity (Rattus norvegicus [32]) was “inactive” and the Activity (Rattus norvegicus [33]) was “inactive”. For the same molecule, the ED50 (Rattus norvegicus [34]) was 27 mg/kg and the Activity (Mus musculus [35]) was “Non-toxic”.
